Rad51 HR inh: Rad51 (human) homologous recombination inhibition | hRad51 DNA strand exchange, fluorescence dequenching | inhibition, % at 10 µM | actives 0.085% (n = 200,000) | AID 1385;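 active means inhibition above 40% at the single screening dose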;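 further: 0% = DMSO control wells and 100% = blanks with heterologous ssDNA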
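Test system: preformed human Rad51 ssDNA filaments. Compound dosing: single dose, 10 µM final compound. Incubation: filaments 15 min 37 °C, then compound 30 min. Technique: FRET fluorescence dequenching, excitation 485 nm, emission 520 nm. Read-out basis: percent inhibition from fluorescence, normalised to plate control and blank means. Benchmarks: plate controls and plate blanks.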
Calpain2 inh: blocks pig calpain II enzyme activity | actives 0.37% (n = 220,000) | AID 1236 | inhibition, % at 16 µM | purified calpain II, fluorogenic peptide substrate, 30 min;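 active means inhibition above about 50%, limit read from the data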
PMI act: activators of human phosphomannose isomerase; activation factor at 20 µM; actives 0.005% (n = 190,000); purified human PMI, coupled resazurin fluorescence, 20 min; active compounds read high; 1 = vehicle control, 0 substrate-free wells; P34949;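 active means activation factor of 2 or more at 20 µM, relative to plate controls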
Target sequence (P34949 whole entry, looked up): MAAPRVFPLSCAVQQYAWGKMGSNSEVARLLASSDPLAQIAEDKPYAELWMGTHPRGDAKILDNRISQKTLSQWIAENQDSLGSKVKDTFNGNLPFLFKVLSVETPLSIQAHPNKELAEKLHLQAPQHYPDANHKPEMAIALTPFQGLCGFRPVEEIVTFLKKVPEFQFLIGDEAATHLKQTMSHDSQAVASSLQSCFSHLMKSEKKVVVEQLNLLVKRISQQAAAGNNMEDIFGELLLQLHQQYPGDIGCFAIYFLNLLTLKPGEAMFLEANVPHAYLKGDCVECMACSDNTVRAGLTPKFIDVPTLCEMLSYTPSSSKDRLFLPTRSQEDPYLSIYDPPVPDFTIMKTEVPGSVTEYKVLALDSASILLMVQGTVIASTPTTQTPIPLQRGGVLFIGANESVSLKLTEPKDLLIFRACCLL
Lmaj promast: inhibitors of Leishmania major promastigote growth | Leishmania major promastigotes, resazurin fluorescence viability | actives 9% (n = 200,000) | AID 1063 | inhibition, % at 10 µM; in the data active means inhibition above about 50%;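 further: promastigotes grown with compound for 44 hours at 28 °C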
WT yeast gro inh: growth inhibition of WT yeast, mitochondrial fusion screen | actives 2.1% (n = 190,000) | mitochondrial fusion phenotypic screen, WT strain | inhibition, % at 10 µM; in the data active means inhibition above about 58%; tested in S. cerevisiae
PMI act satM6P: increases human PMI activity with near-saturating mannose 6-phosphate. P34949. coupled PMI enzyme assay, resazurin fluorescence, 20 min; active compounds read high; 1 = untreated enzyme, 0 = substrate-free blank. activation factor at 20 µM. actives 0.34% (n = 190,000);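 active means activation factor of 2 or more at 20 µM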
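Test system – human PMI in coupled enzyme assay · Timing – 20 min incubation at room temperature · Detection – Diaphorase-driven resazurin-to-resorufin fluorescence, excitation 544, emission 590 nm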
Numbers without * were called inactive; nt = not tested or not shown. Sampled rows, rich in hits. Any-hit rate of the full collection: about 9.8%.

SMILES	Rad51 HR inh	Calpain2 inh	PMI act	Lmaj promast	WT yeast gro inh	PMI act satM6P
CC1(O)N(CCC(=O)Nc2cccc(F)c2)C(=O)OC12CCCCC2 (stereo not drawn)	nt	-14	1.1	-1	5	1
O=c1oc2ccccc2c2c1ncn2CCN1CCOCC1	0	-14	1.1	2	-13	1.1
CCN(CC)CCOCCOc1cc(C)c(Cl)c(C)c1	-5	5	1	99*	0	1
O=C(CCC1CCCCC1=O)c1ccccc1 (stereo not drawn)	nt	-21	1.1	-2	2	1.2
CN1CCN(C(=O)c2ccc(S(=O)(=O)c3ccc(Br)cc3)cc2)CC1	55*	-28	0.9	0	-10	0.8
COC(=O)N/N=C/c1cn(CCCOc2ccccc2)c2ccccc12	2	6	1	54*	5	1
Cc1ccc(-c2nc(CN(C)C3CCOC3)c(C)o2)s1 (stereo not drawn)	30	-34	0.9	-4	-10	1
Cc1cc(C)c(C)c(S(=O)(=O)Nc2ccccc2C(=O)NCCCn2ccnc2)c1C	-2	-95	1	6	-1	1
CNC(=O)c1nn(-c2ccccc2)ccc1=O	3	12	0.9	-8	9	0.9
COc1cccc(CC2(CO)CCN(Cc3cn(C)nc3C)CC2)c1	-1	29	0.9	75*	-6	1
Brc1cccc(CNc2nc3ccccc3n2CCN2CCCCC2)c1	nt	13	nt	nt	nt	nt
Cc1ccc(NC(=O)c2cc(N3C(=O)C=CC3=O)ccc2Cl)cc1C	-2	-37	1	-6	9	1.1
COc1cc(OC)c(NC(=S)Nc2cc(Cl)cc(Cl)c2)cc1Cl	9	-9	0.8	35	83*	0.8
Oc1cccc(/C=N/NC(=S)Nc2cccnc2)c1O	-1	8	0.4	99*	7	0.4
Cc1cc(Cl)c(OCCCSc2nc(C)cc(=O)[nH]2)c(Br)c1	4	-2	0.9	-8	-2	0.9
COc1ccc(-n2c(SCC(=O)Nc3cc(C)on3)nc3ccccc3c2=O)cc1Cl	3	-14	1	32	19	1
CCOC(=O)C=C(C(=O)OCC)C(=O)OCC	nt	19	1	100*	16	1
CCCC(=O)Nc1cc(-c2cn3cccnc3n2)ccc1OC	-1	-438	1.1	63*	-25	1
Cc1ccc(/C=C/C(=O)N2CCC(Cc3ccccc3)CC2)cc1	-3	28	0.8	43	67*	0.9
CCOC(=O)c1c(CSc2ccccc2)n(C)c2cc(Br)c(O)c(CN(C)C)c12	-10	9	nt	nt	nt	nt
CN(C)c1nc(OCCNC(=O)COc2ccc(Cl)cc2Cl)nc(N2CCOCC2)n1	5	10	1	6	-8	1.1
CCc1nnc(NC(=O)c2ccc(S(=O)(=O)N(C)c3ccccc3)cc2)o1	-8	-17	1.3	83*	18	1.2
CCc1ccccc1NC(=S)NC1CC2CCCC(C1)N2Cc1cccs1 (stereo not drawn)	2	1	1	79*	14	1
O=C(/C=C1\NC2(CCCC2)Cc2ccccc21)C(=O)N/N=C/c1ccccc1O	-8	-76	1.1	99*	-9	1.2
COc1ccc(C(=O)Nc2ccc3oc(Cc4ccc(Cl)cc4)nc3c2)cc1OC	4	-77	0.9	-5	7	1
SMILES	Rad51 HR inh	Calpain2 inh	PMI act	Lmaj promast	WT yeast gro inh	PMI act satM6P
CN(C)CC1CCCCC1C1(O)c2ccccc2CSc2sccc21 (stereo not drawn)	9	-22	0.9	100*	0	0.9
CSCc1nnc(NC(=O)c2ccc(S(=O)(=O)N(CC(C)C)CC(C)C)cc2)o1	nt	-108	1	79*	72*	1
Fc1ccc(CNC(=S)Nc2cccc(Cl)c2)cc1	nt	4	1	8	60*	1
CCC(C)C(NC(=O)C1CCC(C)CC1)C(=O)NC(CCSC)C(=O)OC (stereo not drawn)	2	0	1	68*	-28	1
COc1ccc(C(=O)COC(=O)c2ccc(NC(C)=O)cc2)cc1[N+](=O)[O-]	6	19	0.9	-6	-6	0.9
CN(C)c1ccc(N=Cc2ccco2)cc1	9	-15	0.6	71*	6	0.4
Cc1c([N+](=O)[O-])c([N+](=O)[O-])nn1CC(=O)N1CCOCC1	13	-19	1.1	-2	-9	1
COc1nc(Nc2ccc([N+](=O)[O-])cc2)nc(NC2CCCCC2)n1	-2	-39	0.8	89*	88*	0.8
O=C(c1ccccc1)N1CCN2C(=O)c3ccccc3C12c1ccc(Cl)cc1 (stereo not drawn)	8	30	0.9	76*	-9	1
O=C(NC(Cc1ccc2c(c1)OCO2)C(=O)NC(Cc1ccccc1)C(=O)O)c1ccccc1 (stereo not drawn)	nt	0	0.9	88*	10	1
CCC(=O)NC(=S)Nc1cccc(-c2nc3ncccc3o2)c1	nt	23	1	2	17	1
Cc1ccc(N/N=C(\C#N)C(N)=S)c(C)c1	nt	-9	1.8	19	38	3*
OC(COCCC12CC3CC(CC(C3)C1)C2)CN1CCCC1 (stereo not drawn)	-10	17	1.1	91*	27	1.1
CC(C)CN(C(=O)C(c1ccccc1)c1ccccc1)c1c(N)n(CC(C)C)c(=O)[nH]c1=O	-4	-6	1	-8	2	1.1
CCCc1c(O)nc(SCC(=O)O)[nH]c1=O	19	-17	1	-6	-7	1
Cc1nc(CSc2ccccc2)cc(=O)[nH]1	-13	33	1	-8	11	1
CC(=O)Nc1ccc(C(=O)N(C)C(C(=O)Nc2ccccc2)c2ccccn2)cc1 (stereo not drawn)	4	2	1	-3	-1	1
COC(=O)c1ccc(NC(=O)C(=O)N2CCN(C(=S)Nc3ccc(OC)cc3)CC2)cc1	nt	0	0.9	31	3	1
O=C(/C=C/c1cccs1)N1CCOCC1	-2	56*	1.1	-6	-25	1
CN(C)CCN(C(=O)/C=C/c1cccs1)c1nc2c(F)cc(F)cc2s1	1	-2	1.1	77*	26	1.2
O=C(NCC1CCCO1)NC12CC3CC(CC(C3)C1)C2 (stereo not drawn)	8	-21	1	-10	9	1
Cn1c(NC(=O)Cc2cccc3ccccc23)cc(=O)n(C)c1=O	-3	17	0.9	0	-9	0.9
